Compound activity as filed in PubChem.
DNMT1 inh: inhibitors of human DNMT1; DNMT1 molecular beacon, Hinp1I cleavage, fluorescence; P26358; AID 588458; 360,000 tested, 0.83% active; inhibition (reported as % activation of signal), % at 10 µM; in the data active = inhibition above about 50%
STEP block: blocks human striatal-enriched tyrosine phosphatase; P54829; inhibition, % at 20 µM; 360,000 tested, 0.25% active; recombinant STEP, OMFP fluorogenic substrate, fluorescence;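 active = inhibition at 20 µM, scaled per plate between control wells, above about 37%, limit read from the data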
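System: STEP phosphatase, cell-free reaction; Buffer or medium: Bis-Tris pH 6.0 buffer with DTT, detergent; Incubation: 20 min at room temperature, dark; Measured by: fluorescence, 480/540 nm.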
SUMO1-SIM PPI: modulators of human SUMO1-mediated protein-protein interactions; SUMO1 binding to a labelled peptide, TR-FRET, 1 h; inhibition, % at 20 µM; 360,000 tested, 0.33% active; in the data active = inhibition above about 37%
Target sequence (P63165 whole entry, looked up): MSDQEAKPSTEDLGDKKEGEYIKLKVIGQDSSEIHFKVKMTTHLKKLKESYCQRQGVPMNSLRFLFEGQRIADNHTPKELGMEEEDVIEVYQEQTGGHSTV
Scp-1 inhibitor: blocks human Scp-1 phosphatase activity; Q9GZU7; 340,000 tested, 0.88% active; Recombinant Scp1, phosphopeptide, malachite green phosphate absorbance; inhibition, % at 20 µM;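 active = inhibition above about 50% at 20 µM, limit read from the data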
Target sequence (Q9GZU7 76-261 limits assumed): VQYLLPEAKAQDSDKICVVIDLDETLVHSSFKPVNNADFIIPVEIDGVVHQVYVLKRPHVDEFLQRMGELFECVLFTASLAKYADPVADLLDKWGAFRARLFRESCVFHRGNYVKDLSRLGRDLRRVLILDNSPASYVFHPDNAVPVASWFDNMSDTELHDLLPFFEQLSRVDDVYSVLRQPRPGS
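System: truncated SCP-1 phosphatase (76-261aa); medium: Tris acetate buffer pH 5.5 with MgCl2 and Tween-20; incubation: 45 min room-temperature reaction, 5 min colour, 30 min stabiliser; compound: single 20 µM dose, 1% DMSO; reagent: Phosphorylated 17-residue peptide substrate; read-out: % inhibition at 20 µM; technique: colorimetric free-phosphate detection, absorbance 630 nm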
LMPTP block: blocks human LMPTP phosphatase | AID 651560 | P24666 | 360,000 tested, 0.22% active | inhibition, % at 20 µM | recombinant LMPTP-A, OMFP fluorogenic substrate, fluorescence intensity;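 active = compounds that cut the enzyme signal by at least half of the control window in the single-dose screen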
Target sequence (P24666 whole entry, looked up): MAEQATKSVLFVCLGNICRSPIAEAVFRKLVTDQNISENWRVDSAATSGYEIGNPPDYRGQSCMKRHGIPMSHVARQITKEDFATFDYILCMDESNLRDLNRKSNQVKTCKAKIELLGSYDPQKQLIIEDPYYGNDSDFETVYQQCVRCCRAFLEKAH
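Test system – LMPTP-A enzyme · Amount – LMPTP-A at 0.625 nM final in the reaction · Buffer or medium – Bis-Tris pH 6.0, DTT, detergent · Reagent – OMFP 400 µM · Doses – single 20 µM dose · Schedule – reaction 50 min, room temperature, dark · Detection – fluorescence intensity of OMFP turnover product · Evaluation – percent inhibition versus substrate-only and uninhibited controls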
Scp-1 conf: confirmation of human Scp-1 phosphatase inhibitors; shares compounds with Scp-1 inhibitor; recombinant SCP-1 catalytic domain, phosphate release, malachite green absorbance; inhibition, % at 20 µM; 2,500 tested, 61% active; AID 540281
Scp-1 MG ctr: counter-screen for Scp-1 inhibitors: colorimetric interference; shares compounds with Scp-1 inhibitor; 2,500 tested, under 10 active; AID 540313; Colorimetric interference counterscreen, malachite green absorbance 630 nm; apparent inhibition (interference), % at 20 µM;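 also: compounds added after enzyme reaction finished so only phosphate colour detection is probed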
Scp-1 Tm shift: validation of human Scp-1 inhibitors by thermal shift binding. 1,500 tested, 25% active. AID 540329. thermal shift relative to vanadate control, % at 40 µM. shares compounds with Scp-1 inhibitor. Recombinant SCP1, Sypro Orange thermal shift Tm;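 active = substances whose mean melting-temperature shift, as a percentage of the reference inhibitor's shift, reaches about 5.3%, limit read from the data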
Each line names hits and unclear results; the compound was inactive in the other large screens (follow-up assays come after a bar, where shown). Shown are actives, neighbours in structure and some others; about 1.7% of the full set was active somewhere.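 The calls were made as follows, unless noted: active = inhibition of at least 30% at 20 µM; inactive = the rest.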

CCN1CCN(c2ccc(NC(=O)c3ccccc3F)cc2Cl)CC1	none
O=C(c1cnc(Cc2c[nH]c3ccccc23)c(I)c1)N1CCCCC1	none (no result: Scp-1 inhibitor)
Cc1ccc(C(=O)OCC(=O)c2ccc(CC(=O)N3CCOCC3)s2)cc1C	Scp-1 inhibitor 55 | Scp-1 conf 57 | Scp-1 MG ctr inactive | Scp-1 Tm shift inactive
C[n+]1cn(CC(O)COCc2ccccc2)c2ccccc21 (centres undefined)	Scp-1 inhibitor 71 | Scp-1 conf 71 | Scp-1 MG ctr inactive | Scp-1 Tm shift inactive
Cc1cccc(N(CC(=O)NCCc2ccccc2)C(=O)c2csnn2)c1	none
CN1CCN(c2cc(N3CCN(C(=O)c4ccco4)CC3)c3c4c(onc24)-c2ccccc2C3=O)CC1	none
CC(=O)OC1C2CCC1C([N+]1(C)CCCCC1)CC2 (centres undefined)	Scp-1 inhibitor 93.5 | Scp-1 conf 94.9 | Scp-1 MG ctr inactive | Scp-1 Tm shift inactive
O=c1[nH]c2cc3c(cc2cc1CN(Cc1ccccc1)Cc1nnnn1Cc1ccco1)OCCO3	none
Cc1cc(C)cc(N2CN=c3s/c(=C\c4ccco4)c(=O)n3C2)c1	none
CC12CCC(=O)C=C1CCC1C2CCC2(C)C(c3csc(N)n3)CCC12 (centres undefined)	none
CC(=O)c1cccc(OC(=O)c2ccc3c(=O)n4c(nc3c2)CCC4)c1	Scp-1 inhibitor 68 | Scp-1 conf inactive | Scp-1 MG ctr inactive
COc1cccc(OC)c1C(=O)OCC(=O)N(c1ccccc1)C1CCCCC1	none
CCNc1nc(NCC)n2c(SCC(=O)Nc3cccc(Cl)c3)nnc2n1	Scp-1 inhibitor 53.8 | Scp-1 conf 50.1 | Scp-1 MG ctr inactive | Scp-1 Tm shift inactive
C[C@@H](c1ccccc1)N1C[C@@H](COCc2ccccc2)Oc2cc(N3CC[C@@H](N(C)C)C3)ccc2S1(=O)=O	none (no result: DNMT1 inh, STEP block, Scp-1 inhibitor)
Cc1cccc(C)c1NC(=O)CN1C(=O)S/C(=C\c2cccn2-c2cccc(C(=O)O)c2)C1=O	Scp-1 inhibitor 58 | Scp-1 conf 81 | Scp-1 MG ctr inactive | Scp-1 Tm shift 6.6
CC(=O)Nc1ccc(-n2nnnc2SCC(=O)Nc2cccc(NC(=O)c3ccco3)c2)cc1	Scp-1 inhibitor 55.3 | Scp-1 conf 30.2 | Scp-1 MG ctr inactive | Scp-1 Tm shift inactive
CC1=NOC(=O)/C1=C/c1ccc(-c2ccc(Cl)cc2)o1	none (no result: Scp-1 inhibitor)
Cc1ccc(C)c(N2CCN(C(=O)Cn3c(=O)oc4cc(S(=O)(=O)N5CCCC5)ccc43)CC2)c1	none
CCOC(=O)C1=CCC(c2ccc(C#N)cc2)N(S(=O)(=O)c2ccc(C)cc2)C1 (centres undefined)	none (no result: Scp-1 inhibitor)
C[C@@H]1CN([C@H](C)CO)C(=O)CCCn2nncc2CO[C@H]1CN(C)Cc1ccc(C(F)(F)F)cc1	none (no result: Scp-1 inhibitor)
Cc1cc(=O)oc2cc(OCC(=O)N3CC[C@@]4(O)CCCC[C@H]4C3)c(Cl)cc12	none
Cc1cc(Cl)c(S(=O)(=O)NC(C(=O)O)c2ccccc2)cc1OCC(N)=O (centres undefined)	Scp-1 inhibitor 69 | Scp-1 conf 44 | Scp-1 MG ctr inactive | Scp-1 Tm shift 18
Fc1cc(F)c(NC(=S)N2CCOCC2)c(F)c1	Scp-1 inhibitor 95.3 | Scp-1 conf inactive | Scp-1 MG ctr inactive
COCCCN1C(=O)C(CC(=O)NCCCCc2ccccc2)CC(C(=O)N(C(C)C)C(C)C)=C1C (centres undefined)	none (no result: Scp-1 inhibitor)
O=C(CCNC(=O)c1ccc([N+](=O)[O-])cc1)NNC(=O)c1ccncc1	Scp-1 inhibitor 50 | Scp-1 conf inactive | Scp-1 MG ctr inactive
COc1ccccc1Oc1nc2c(c(=O)n(Cc3ccccc3F)c(=O)n2C)n1C	Scp-1 inhibitor 67.5 | Scp-1 conf inactive | Scp-1 MG ctr inactive
CC(=O)N=c1c(C#N)cc2c(=O)n3cccc(C)c3nc2n1Cc1ccco1	Scp-1 inhibitor 70 | Scp-1 conf inactive | Scp-1 MG ctr inactive
COc1cccc(Nc2c([N+](=O)[O-])cncc2[N+](=O)[O-])c1	none
COc1cc(/C=C2/C(=O)NN(c3cccc(C)c3)C2=O)ccc1OC(=O)c1ccco1	none
COc1ccc(Cn2c(C3CCCCC3)nc3c(c(=O)c4ccccc4n3C)c2=O)cc1	Scp-1 inhibitor 87 (no result: DNMT1 inh, STEP block, SUMO1-SIM PPI, LMPTP block) | Scp-1 conf 55 | Scp-1 MG ctr inactive | Scp-1 Tm shift inactive
O=C(O)c1ccccc1C(=O)Nc1n[nH]c(=S)s1	Scp-1 inhibitor 99 | Scp-1 conf 42 | Scp-1 MG ctr inactive | Scp-1 Tm shift inactive
Nc1nc2ccccc2cc1C(=O)NCc1ccc(Cl)cc1Cl	none (no result: DNMT1 inh, STEP block, Scp-1 inhibitor)
CCOC(=O)CN1C(=O)S/C(=C/c2ccc(N3CCCCC3)o2)C1=O	none
O=[N+]([O-])c1ccc(COc2ccc(CNc3ccccc3)cc2)cc1	none
CCOC(=O)CN1C(=O)N[C@@H](c2cccs2)C(C(C)=O)=C1C	none
CC(C)C(C(=O)NC1CCCC1)N(CC1CCCO1)C(=O)CNS(=O)(=O)c1ccc(F)cc1 (centres undefined)	none
O=C(c1cccnc1)N1CCC(Oc2ccc(C(=O)N3CCCCO3)cc2)CC1	Scp-1 inhibitor 69 | Scp-1 conf inactive | Scp-1 MG ctr inactive
CCC(=O)C1CCCN(C(=O)c2ccc(OC3CCN(C(=O)c4cccnc4)CC3)cc2)C1 (centres undefined)	none
COC(=O)c1ccn(CC(=O)NC2CCCCC2)n1	Scp-1 inhibitor 66.0 | Scp-1 conf 48.1 | Scp-1 MG ctr inactive | Scp-1 Tm shift inactive
Cc1cc(C)c(NC(=O)CN(C)S(=O)(=O)c2ccc3c(c2)n(C)c(=O)c(=O)n3C)c(C)c1	none | Scp-1 conf inactive | Scp-1 MG ctr inactive
O=C(O)c1ccc2c(c1)C(=O)/C(=C/c1ccccc1)C2=O	Scp-1 inhibitor 76 | Scp-1 conf 53 | Scp-1 MG ctr inactive | Scp-1 Tm shift 23
Cc1ccc(NC(=O)CCCCCC2NC(=O)NC2C)cc1 (centres undefined)	none | Scp-1 conf inactive | Scp-1 MG ctr inactive
Cc1noc(C)c1S(=O)(=O)Nc1ccc2c(c1)C(=O)N([C@H](C)CO)C[C@H](C)[C@@H](CN(C)C(=O)Nc1ccc(C(F)(F)F)cc1)O2	none
Cc1cc(C)n2c(Nc3ccc4c(c3)OCCO4)c(CC(C)C)nc2n1	none (no result: DNMT1 inh, STEP block, Scp-1 inhibitor)
O=C(Nc1ccc(S(=O)(=O)Nc2nccs2)cc1)c1ccncc1	none (no result: Scp-1 inhibitor)
CCOC(=O)C1=C(C)N=c2s/c(=C\c3ccc(C(=O)O)cc3)c(=O)n2C1c1ccc(OC)cc1OC (centres undefined)	Scp-1 inhibitor 73.1 | Scp-1 conf 72.0 | Scp-1 MG ctr inactive | Scp-1 Tm shift 6.9
O=[N+]([O-])c1ccc(C(O)C[n+]2ccccc2)cc1 (centres undefined)	Scp-1 inhibitor 96.4 | Scp-1 conf inactive | Scp-1 MG ctr inactive
C/C(N)=C(/C#N)C(=O)CSc1nnc(NC(C)C)s1	Scp-1 inhibitor 90.5 | Scp-1 conf 63.9 | Scp-1 MG ctr inactive | Scp-1 Tm shift inactive
O=C(O)c1cc(-c2ccc(/C=C3\NC(=O)N(c4ccccc4)C3=O)o2)ccc1Cl	DNMT1 inh 57, STEP block 40, Scp-1 inhibitor 73 | Scp-1 conf 55 | Scp-1 MG ctr inactive | Scp-1 Tm shift 9.1
